Test results taken from ChEMBL document CHEMBL1143630, “Successful in silico discovery of novel nonsteroidal ligands for human sex hormone binding globulin” (J Med Chem, 2005).

Columns and labels:
[1] = biological target: T1, Sex hormone-binding globulin (Homo sapiens) (UniProt P04278); assay: In vitro inhibition of [3H]DHT binding to human sex hormone-binding globulin (SHBG); set-up: concentration or dose not given beside the values
T1 sequence (whole entry): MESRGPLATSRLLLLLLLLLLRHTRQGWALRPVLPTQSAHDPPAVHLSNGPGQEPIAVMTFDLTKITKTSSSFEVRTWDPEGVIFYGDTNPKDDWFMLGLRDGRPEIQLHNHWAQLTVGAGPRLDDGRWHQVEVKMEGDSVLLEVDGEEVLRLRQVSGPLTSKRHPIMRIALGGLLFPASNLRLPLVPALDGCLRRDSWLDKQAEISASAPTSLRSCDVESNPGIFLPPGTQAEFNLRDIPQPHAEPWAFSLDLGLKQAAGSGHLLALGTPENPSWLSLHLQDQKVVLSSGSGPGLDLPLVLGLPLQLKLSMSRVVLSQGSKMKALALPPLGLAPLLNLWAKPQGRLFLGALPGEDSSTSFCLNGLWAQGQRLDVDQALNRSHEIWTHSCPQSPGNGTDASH
Outline: (§1)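 Human pregnancy serum diluted 1:200 (about 1 nM SHBG), stripped of endogenous steroid with dextran-coated charcoal, mixed with [3H]DHT at 10 nM. Triplicate test compound added, incubated overnight at room temperature. Dextran-coated charcoal slurry then added for 10 min at 0°C and centrifuged to separate bound from free label. Bound label counted by scintillation and expressed relative to the no-competitor control.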

[2] = biological target: T1, Sex hormone-binding globulin (Homo sapiens); assay: Relative binding affinity towards human sex hormone-binding globulin (SHBG) compared to estradiol; outline: as §1
[3] = biological target: T1, Sex hormone-binding globulin (Homo sapiens); assay: Relative binding affinity for human sex hormone-binding globulin (SHBG) compared to testosterone; outline: as §1
[4] = biological target: T2, Sex hormone-binding globulin (Homo sapiens, UniProt P04278); assay: Inhibitory concentration against [3H]-DHT binding to human sex hormone-binding globulin (SHBG); outline: as §1
T2 sequence (P04278 whole entry): T1 sequence (whole entry)

[5] = biological target: T1, Sex hormone-binding globulin (Homo sapiens); assay: Association […] constant for human sex hormone-binding globulin (SHBG)

| Reduction [1] | SMILES | also measured |
| --- | --- | --- |
| 0% | CC[C@H](NC(=O)Cc1c(C)c2ccc(O)cc2oc1=O)C(=O)O |  |
| 10% | COC(=O)c1ccc(CC(=O)c2ccc(O)cc2O)o1 |  |
| 0% | COC(=O)c1cc(CC(=O)c2ccc(O)cc2O)c(C)o1 |  |
| 56% | CC1=C[C@@H](C)[C@@]2(CO)CO[C@@H](c3ccc(O)cc3)[C@@H]1[C@H]2C | relative binding affinity (RBA) [2]: 493; relative binding affinity (RBA) [3]: 125; IC50 [4]: 124 µM; Ka [5]: 130000 M⁻¹ |
| 2% | C[C@H]1CC[C@H]2[C@@](C)(CO)[C@@H](O)CC[C@]2(C)[C@@]12CC[C@](CO)(CC(=O)O)O2 |  |
| 46% | Cc1c(CCC(=O)O)c(=O)oc2c(C)c(O)ccc12 |  |
| 0% | O=C(Cc1ccc2cccnc2c1)c1ccc(O)cc1O |  |
| 6% | O=C1C=CC2=C3c4cc(O)c(O)cc4C[C@@]3(O)COC2=C1O |  |
| 57% | O=C(/C=C/c1cccnc1)c1ccc(O)cc1 |  |
| 42% | CC(=O)Oc1ccc2c(C)c(C[C@H](C)O)c(=O)oc2c1 |  |
| 11% | C[C@H]1CC[C@@H]2[C@](C)(CO)[C@H](O)CC[C@@]2(C)[C@]12CC[C@@]1(CCOC1)O2 |  |
| 0% | C=C1CC[C@H]2[C@](C)(CO)[C@H](O)CC[C@@]2(C)[C@@H]1C/C=C1/C(=O)OC[C@@H]1O |  |
| 0% | O=C1C=CC2=N[C@@]34CCCC[C@@H]3[C@@H](c3ccc(O)cc3)C=C(c3ccccc3)N4C2=C1 |  |
| 0% | Cc1c(CC(=O)N[C@@H](C)C(=O)O)c(=O)oc2cc(O)ccc12 |  |
| 95% | O=C(Cc1ccc(O)cc1)c1ccc(O)cc1O | relative binding affinity (RBA) [2]: 4530; relative binding affinity (RBA) [3]: 1150; IC50 [4]: 13.6 µM; Ka [5]: 1.2e+06 M⁻¹ |
| 84% | COc1cc([C@H]2OC[C@]3(CO)[C@H](C)[C@H]2C(C)=C[C@@H]3C)ccc1O | relative binding affinity (RBA) [2]: 2750; relative binding affinity (RBA) [3]: 696; IC50 [4]: 22.4 µM; Ka [5]: 730000 M⁻¹ |
| 1% | Cc1cc(O)c(C(=O)/C=C/c2ccc(O)c([N+](=O)[O-])c2)c(=O)o1 |  |
| 12% | COc1cc2c(cc1O)CCN(C[C@@H](O)CNCCO)[C@H]2C |  |
| 6% | C[C@H]1CC[C@H]2[C@@](C)(CO)[C@H](O)CC[C@]2(C)[C@@]12CC[C@@](C)(CO)O2 |  |
| 7% | C=C1CC[C@H]2[C@](C)(CO)[C@H](O)CC[C@@]2(C)[C@@H]1C/C=C1/C(=O)OC[C@H]1O |  |
| 4% | CC(=O)c1c(O)c(C)c(O)c2c1OC1=CC(=O)[C@H](C(C)=O)C(=O)[C@]12C |  |
| 9% | C[C@H]1CC[C@@H]2[C@](C)(CO)[C@H](O)CC[C@@]2(C)[C@@]12C[C@@]1(COC(=O)C1)CO2 |  |
| 27% | O=C1C=CC2=C3c4ccc(O)cc4OC[C@]3(O)CC2=C1 |  |
| 0% | C=C1CC[C@H]2[C@](C)(CO)[C@H](O)CC[C@@]2(C)[C@@H]1/C=C/C1=CCOC1=O |  |
| 2% | COc1cc(/C=C/C(=O)c2c(O)cc(C)oc2=O)ccc1O |  |
| 5% | CC[C@@H](O)c1ccc(OC[C@H](O)CN2CCCCC2)c(OC)c1 |  |

| SMILES | Reduction [1] | also measured |
| --- | --- | --- |
| CC1(C)CC2(CC(C)(C)c3cc(O)c(O)cc32)c2cc(O)c(O)cc21 | 48% |  |
| CN1CCc2cc(O)c(O)cc2[C@H]1Cc1ccc(O)c(O)c1 | 14% |  |
